Results published in ChEMBL document CHEMBL4359917, “Design, synthesis, and biological evaluation of novel benzodiazepine derivatives as anticancer agents through inhibition of tubulin polymerization in vitro and in vivo” (Eur J Med Chem, 2019).
Activity calls are given as the source filed them. No cut-off for these calls is given here.

Experiments:
A549 [1] = assay: Induction of apoptosis in human A549 cells assessed as necrotic cells at 10 nM after 24 hrs by annexin V-FITC/propidium iodide staining based flow cytometry (reference value: 0.03 %); type: functional
Summary of the method: (§1)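 A549 cells treated at 1, 5 or 10 nM for 24 or 48 h, then analysed by flow cytometry. Quadrants: upper left necrotic, upper right late apoptotic, bottom left live, bottom right early apoptotic. Three experiments; representative results shown.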

A549 [2] = assay: Induction of apoptosis in human A549 cells assessed as necrotic cells at 10 nM after 48 hrs by annexin V-FITC/propidium iodide staining based flow cytometry (reference value: 0.03 %); type: functional; summary of the method: as §1
A549 [3] = assay: Cell cycle arrest in human A549 cells assessed as appearance of hypodiploid DNA content at sub G1 phase at 1 to 10 nM after 48 hrs by RNase/propidium iodide staining based flow cytometry analysis; type: functional
A549 [4] = assay: Induction of apoptosis in human A549 cells assessed as early apoptotic cells at 1 nM after 48 hrs by annexin V-FITC/propidium iodide staining based flow cytometry (reference value: 0.19 %); type: functional; summary of the method: as §1
A549 [5] = assay: Induction of apoptosis in human A549 cells assessed as necrotic cells at 1 nM after 48 hrs by annexin V-FITC/propidium iodide staining based flow cytometry (reference value: 0.03 %); type: functional; summary of the method: as §1
[6] = Metabolic stability in Sprague-Dawley rat liver microsomes assessed as parent compound remaining after 90 mins in presence of NADPH by HPLC-UV-MS analysis; type: ADME, Microsome; conditions: read-out: Stability
Summary of the method: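 Compound incubated with rat liver microsomes in buffer containing an NADPH regenerating system. Percentage of parent remaining was determined at time points up to 180 min, and half-life was derived.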

A549 [7] = assay: Induction of apoptosis in human A549 cells assessed as early apoptotic cells at 10 nM after 24 hrs by annexin V-FITC/propidium iodide staining based flow cytometry (reference value: 0.19 %); type: functional; summary of the method: as §1
A549 [8] = assay: Induction of apoptosis in human A549 cells assessed as late apoptotic cells at 10 nM after 48 hrs by annexin V-FITC/propidium iodide staining based flow cytometry (reference value: 0.02 %); type: functional; summary of the method: as §1
HCT-116 = assay: Antiproliferative activity against human HCT116 cells assessed as cell growth inhibition measured after 48 hrs by MTT assay; type: functional, cell-based; conditions: HCT-116, 48 h
Summary of the method: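 Cancer cell lines exposed to compounds for 48 h; viability read by MTT assay. IC50 reported as mean ± SD from at least three independent experiments.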

A549 [9] = assay: Induction of apoptosis in human A549 cells assessed as live cells at 10 nM after 48 hrs by annexin V-FITC/propidium iodide staining based flow cytometry (reference value: 99.75 %); type: functional; summary of the method: as §1
A549 [10] = assay: Induction of apoptosis in human A549 cells assessed as necrotic cells at 5 nM after 48 hrs by annexin V-FITC/propidium iodide staining based flow cytometry (reference value: 0.03 %); type: functional; summary of the method: as §1

Q: Which results are given for `COc1ccc2c(c1O)NC(=O)CN=C2c1cc(OC)c(OC)c([Se]C)c1`?
A: Activity (A549 [1]): 0.09%; Activity (A549 [2]): 3.61%; Activity (A549 [3]): Active; Activity (A549 [4]): 13.64%; Activity (A549 [5]): 0.28%; remaining at 1.5 h [6]: 75.9%; Activity (A549 [7]): 23.06%; Activity (A549 [8]): 19.15%; IC50 (HCT-116): 8.9 nM; Activity (A549 [9]): 11.84%; Activity (A549 [10]): 2.28%
